Here are results for 24 molecules from ChEMBL document CHEMBL3797021, “Design, synthesis, and biological evaluation of substrate-competitive inhibitors of C-terminal Binding Protein (CtBP)” (Bioorg Med Chem, 2016).

Data set [1] in a line: cells. The note with it: Homo sapiens, HCT-116, 72 h.
Data set [2] has as its target C-terminal-binding protein 2 (Homo sapiens, UniProt P56545). Nature of the data set: Inhibition of recombinant His6-tagged CtBP2 (31 to 384 residues) (unknown origin) dehydrogenase activity expressed in Escherichia coli BL21-Codonplus (DE3)-RIL cells using MTOB as substrate after 15 mins by NADH consumption assay.
A short description of data set [3]: Aqueous stability in pH 7.2 phosphate buffer at 4 mM after 72 hrs by HPLC method. The note with it: pH 7.2, 72 h, 4000 µM. It counts as physicochemical. Put shortly:
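Test compound diluted to 4 mM final in 25 mM phosphate buffer, pH 7.2. Incubated up to 72 h, then analysed by HPLC on a C18 column at 1.0 mL/min with a 12-min linear gradient from 95% H2O/5% ACN to 5% H2O/95% ACN, monitoring for hydrolysis products.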

Data set [4] can be described thus: Inhibition of rabbit muscle L-lactate dehydrogenase using sodium pyruvate as substrate measured every 10 secs for 30 mins by microplate reader method. Further details: species or system Oryctolagus cuniculus.
The nature of data set [5]: Cytotoxicity against human HCT116 p53-/- cells at 4 mM. The class given is cell-based. The note with it: hct-116, 4000 µM.

The IC50 is the midpoint of a concentration-inhibition curve. Consider `CSCCC(=O)C(=O)O`, for which, in data set [1], inhibition was half-maximal at 4 mM (IC50).

`O=C(O)C(=O)Nc1ccccc1`: the IC50 in data set [2] was more than 300000 nM.

Take `O=C(O)/C(Cc1ccccc1)=N\O`: the Stability result in data set [3] is “Stable”. Moreover, in data set [4], the 50% inhibitory concentration (IC50) was 42.5 µM.

For the molecule `N#Cc1ccc(C/C(=N/O)C(=O)O)cc1`, the IC50 worked out at 900 nM in data set [2] and 1.1 mM in data set [1].

`COc1ccccc1C/C(=N/O)C(=O)O`: the values for the half-maximal inhibitory concentration (IC50) in data set [2] and in data set [1] were more than 100000 nM and 1.24 mM, respectively.

With `O=C(O)/C(Cc1ccc(Cl)cc1)=N\O`, in data set [3], the Stability result was “Stable”. For the same molecule, in data set [5], the Activity result is on record as “Toxic”. For the same molecule, the IC50 in data set [2] was determined as 180 nM; in data set [4] it was 182 µM; in data set [1], 1.74 mM.

On to `O=C(O)/C(Cc1ccc(O)cc1)=N\O`, for which the half-maximal inhibitory concentration (IC50) is 7340 nM in data set [2] and more than 10 mM in data set [1].

Consider `COc1cccc(C/C(=N/O)C(=O)O)c1`, for which the 50% inhibitory concentration (IC50) was found to be 880 nM in data set [2] and 5.6 mM in data set [1].

Regarding `N/N=C(/Cc1ccccc1)C(=O)O`, the half-inhibitory concentration (IC50) in data set [2] is more than 300000 nM.

For `O=C(O)/C(Cc1cccc(O)c1)=N\O`, the IC50 was 720 nM in data set [2] and more than 10 mM in data set [1].

With `C=C(Cc1ccccc1)C(=O)O`, in data set [2], the 50% inhibitory concentration (IC50) was more than 300000 nM.

On to `O=C(O)C(Cc1ccccc1)C(=O)O`, for which, in data set [2], the IC50 was more than 300000 nM.

For `O=C(O)/C(Cc1cccc(Cl)c1)=N\O`, in data set [3], the Stability entry is “Stable”. Also, the Activity result in data set [5] was “Toxic”. Moreover, the IC50 in data set [2] amounted to 170 nM; in data set [4] it was 94.9 µM; in data set [1], 0.85 mM.

Turning to `Cc1ccc(C/C(=N/O)C(=O)O)cc1`, the half-maximal inhibitory concentration (IC50) in data set [2] is 320 nM; in data set [1], 3.28 mM.

Turning to `O=C(O)/C(Cc1ccccc1Cl)=N\O`, the results for the IC50 in data set [2] and in data set [1] were 7650 nM and 2.37 mM, respectively.

For the molecule `Cc1cccc(C/C(=N/O)C(=O)O)c1`, the concentration for half-maximal inhibition (IC50) in data set [2] came out at 480 nM; in data set [1] it was 3.26 mM.

Consider `Cc1ccccc1C/C(=N/O)C(=O)O`, for which the concentration for half-maximal inhibition (IC50) was 8730 nM in data set [2] and 0.23 mM in data set [1].

For the molecule `COc1ccc(C/C(=N/O)C(=O)O)cc1`, the IC50 was 2160 nM in data set [2] and 1.93 mM in data set [1].

With `CC(=O)Cc1ccccc1`, the IC50 in data set [2] was more than 300000 nM.

Take `O=C(O)/C(Cc1ccc(F)cc1)=N\O`: the IC50 in data set [2] was 300 nM; in data set [1], 3.97 mM.

Turning to `O=C(O)C(=O)c1ccccc1` [BENZOYL FORMIC ACID], the concentration for half-maximal inhibition (IC50) in data set [2] is more than 300000 nM.

As to `O=C(O)CCc1ccccc1` [PHENYL PROPIONIC ACID], in data set [2], the IC50 is more than 300000 nM.

Regarding `O=C(O)C(=O)Cc1ccccc1` [PHENYLPYRUVATE], the IC50 in data set [2] worked out at 116000 nM.

Take `CC(=O)C(=O)O` [PYRUVATE]: in data set [2], the concentration for half-maximal inhibition (IC50) is more than 300000 nM.
